# Experimental data taken from paper PMC7159910 (Science Advances, 2020).
# Tests used:
# [1] = tested on: PHF20L1 expression in MDA-MB-231 cells; assay: Western blotting of PHF20L1 in cells exposed to CoCl2; format: cell-based, human; details: MDA-MB-231 cells exposed to CoCl2
# Method in brief: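 MDA-MB-231 cells, grown in L-15 medium with 10% FBS at 37°C without CO2, treated with CoCl2 as hypoxia mimic; lysates immunoblotted for PHF20L1 and for HIF1α as hypoxia marker.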
# [2] = biological target: PHF20L1 TUDOR domain; assay: ITC
Kd [2] [µM],Compound,induction of PHF20L1 protein by hypoxia activator [1]
–,"[Cl][Co][Cl] [CoCl2, cobalt chloride]",PHF20L1 was indeed induced
73.6,H3K27me2 peptide (ITC),–
